How the values were obtained:
mature 3.L2 T cells [1] = settings: cited from earlier work; for Effect on mature T cells: ligand class in words
3.L2 TCR = settings: cited from earlier work; for Half-life: longevity of the 3.L2 TCR–APL complex; for Half-life / Kd: BIAcore; for Kd: read-out: K D k off/k on, kinetic
QC85.5 hybridoma = test: T cell hybridoma assay; format: cell-based, mouse; settings: IL-2 production; in words
Outline: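 Increasing numbers of splenocytes from transgenic mice were cultured 24 h with QC85.5 hybridoma cells. QC85.5 was raised by immunizing CE/J mice with a position-72 altered Hb peptide, subcloned twice, and recognizes several position-72 variants. IL-2 in supernatant was measured by CTLL-2 proliferation and plotted as CTLL-2 cpm against splenocytes per well. Each point is the mean of triplicate wells.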

mature 3.L2 T cells [2] = settings: B cell apoptosis assay; cited from earlier work
3.L2tg thymocytes = test: Three-color FACS of thymocytes from APLtg × 3.L2tg mice; format: in vivo, mouse; settings: for Interpretation: effect on thymic selection of 3.L2tg T cells: ligand expressed in thymus as mHEL epitope tag, in words
[3] = test system: splenocytes from APLtg × 3.L2tg mice; test: Primary T cell proliferation of naive splenocytes to Hb; format: cell-based, mouse; settings: in words
Outline: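 Naive splenocytes from APLtg × 3.L2tg mice or 3.L2tg controls were plated at 5 × 10^5/well with increasing Hb(64–76) peptide concentrations for 48 h. They were then pulsed with 0.4 μCi [3H]TdR for 18 h, harvested and counted. Read-out was mean cpm of triplicate wells per peptide dose, and curves were averaged across several experiments.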

3.L2.12 hybridoma = settings: cited from earlier work

Substance	Effect on mature T cells (mature 3.L2 T cells [1])	Half-life (3.L2 TCR) [s]	Stimulation of QC85.5 hybridoma by peptide (QC85.5 hybridoma)	Relative activity (mature 3.L2 T cells [2])	Interpretation: effect on thymic selection of 3.L2tg T cells (3.L2tg thymocytes)	Binding to the 3.L2 TCR in BIAcore experiments (3.L2 TCR; in words)	Increase in percentage of CD4-SP cells with high levels of the 3.L2 TCR over 3.L2tg control (3.L2tg thymocytes; P < 0.01) [%]	Kd (3.L2 TCR) [µM]	Response of naive 3.L2tg splenocytes to Hb(64–76) on the selecting background [3]	Fold less active than N72(wt) (mature 3.L2 T cells [1]) [fold]	Reduction of 3.L2.12 stimulation by peptide (3.L2.12 hybridoma) [fold]
Hb(64–76) N72A [Ligand A72]	a weaker antagonist	<2	produce IL-2	0.0007	modest negative selection						
GKKVITAFQEGLK [Ligand Q72, Hb(64–76) N72Q]	no effect on mature 3.L2 T cells		stimulated most strongly	none	enhance the positive selection	no binding can be detected	12				
GKKVITAFNEGLK [N72(wt), Hb(64–76)]	the strongest agonist	10.8	produce IL-2	100	complete negative selection			12	tolerant to Hb(64–76)		
Hb(64–76) N72E [Ligand E72]	no effect on mature T cells			none	no effect on 3.L2tg T cell development						
Hb(64–76) N72I [Ligand I72]	an antagonist	2.3 to 3.4		0.006	complete negative selection			10 to 20	tolerant to Hb(64–76)		
Hb(64–76) N72T [Ligand T72]	a weaker agonist	5.1	produce IL-2	2	identical effect			9.9	tolerant to Hb(64–76)	50	50

Source: paper PMC2193645 (The Journal of Experimental Medicine, 1999)
